Screens deposited in PubChem BioAssay by Broad Institute.
CAL PDZ FP-1 – blocks peptide binding to human CAL PDZ domain; Q9HD26; purified CAL PDZ, TMR-peptide fluorescence polarization, 1 h; inhibition, % at 20 µM; 330,000 tested, 0.02% active; AID 504414;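 active = highest replicate inhibition of at least 40%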;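 also: plate controls were DMSO neutral control wells for no effect and unlabeled competitor peptide control wells for full effect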
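System: tagged CAL PDZ domain. Schedule: 1 h room-temperature incubation prior to read. Signal: fluorescence polarization (mP). Measure: percent inhibition from loss of millipolarization.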
DYRK1A inh – inhibitors of rat Dyrk1A kinase | Q63470 | ADP-Glo luminescence, NFATc1 peptide | inhibition, % at 12.5 µM | 310,000 tested, 0.43% active | AID 504441; in the data active = inhibition above about 50%;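 also: plate controls were vehicle with enzyme for no effect and no enzyme for full effect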
CAL PDZ FP-2 – blocks peptide binding to the human CAL PDZ domain. Q9HD26. purified CAL PDZ, TMR-peptide fluorescence polarization, 1 h. inhibition, % at 24.9 µM. 300,000 tested, 0.92% active. AID 602252;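 active = mean inhibition of at least 30% with at least half of replicates also reaching 30%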;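 also: 0% = DMSO neutral control and 100% = excess unlabeled competitor peptide PRC23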
ARNT-TACC3 inh – ARNT/TACC3 interaction disruption. 390,000 tested, 0.66% active. AlphaScreen His-ARNT PAS-B/GST-TACC3 binding, luminescence; TACC3 fragment carries E629A point mutation. Q9Y6A5. inhibition, % at 9.99 µM;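 active = mean inhibition of replicates at least 50% and at least half of replicates each reaching 50%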;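 also: 0% = complete ARNT plus TACC3 wells and 100% = ARNT alone without TACC3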
ARNT Alpha ctr-1 – interferes with AlphaScreen signal, flagging false ARNT-TACC3 hits; shares compounds with ARNT-TACC3 inh; His-ARNT PASB-GST AlphaScreen artifact counter-screen, luminescence; AC50, µM (doses to about 68 µM), without a hit: top-dose activity change, negative = signal decrease; 1,200 tested, 50% active; AID 651705;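 active = every separate test run was called active for a drop in luminescence, with AC50 within twice the top valid dose, actives reach about 71 µM in these data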
ARNT Alpha ctr-2 – AlphaScreen artifact flagged for ARNT-TACC3 inhibitors; shares compounds with ARNT-TACC3 inh; Dual-tagged His-ARNT PASB-GST AlphaScreen artifact counter-screen; AC50, µM; 45 tested, 70% active;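 active = luminescence drop, with half-maximal potency fitted within twice the sample's top valid dose, cut at about 70 µM in these data; inactive = the rest, including signal moving the wrong way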
Starred values were filed as active, the others as inactive; x = not tested or not shown; + = active, no number; [ ] = dose if it differs, or a comment. Compounds with a hit are over-represented: about 1.4% of the library has one in this group of screens.

SMILES | CAL PDZ FP-1 | DYRK1A inh | CAL PDZ FP-2 | ARNT-TACC3 inh | ARNT Alpha ctr-1 | others
COc1ccccc1C(CCNCc1ccc(N(C)C)cc1)c1ccc(OC(C)C)cc1 (configuration not stated) | x | -5 | -13 | active | 7.7µM*
CCNC(=O)C[C@@H]1CC[C@H]2[C@H](COc3ccc(NC(=O)C4CCCCC4)cc3C(=O)N2C)O1 | x | x | x | -7 | x
O=C(Nc1nc(-c2ccccn2)cs1)c1ccco1 | 0 | 5 | x | 59* | 26µM* | ARNT Alpha ctr-2=9.8*
NCCNC(=O)c1c(O)c2cccc3c2n(c1=O)CCC3 | 0 | 11 | -2 | 2 | x
C[C@@H]1CN([C@H](C)CO)C(=O)c2cc(NS(=O)(=O)c3ccc(Cl)cc3)ccc2O[C@@H]1CN(C)S(=O)(=O)c1ccccc1 | x | x | x | -5 | x
COCCNc1nc2c(c(=O)n(C)c(=O)n2C)n1Cc1cccc(C)c1 | 0 | 0 | 3 | 0 | x
O=C(Nc1nccs1)c1cnccn1 | -2 | 4 | x | 51* | -5%
Cc1ccc(S(=O)(=O)Oc2ccc3c(c2)O/C(=C\c2cccnc2)C3=O)cc1 | 0 | 6 | 0 | -8 | x
Oc1c(C(Nc2ccccn2)c2cccnc2)cc(Cl)c2cccnc12 (configuration not stated) | -3 | -7 | 0 | 57* | 15µM*
CS(=O)(=O)Nc1ccc2c(c1)[C@H]1C[C@H](CC(=O)NCC3CC3)O[C@H](CO)[C@H]1O2 | x | x | x | -3 | x
COc1ccc(-c2nnc(SCC(=O)NC3CC3)o2)cc1 | 1 | -3 | -3 | + | 1%
Cc1ncc(CO)c(/C=N/NC(=O)c2cc(Br)ccc2O)c1O | 1 | 15 | x | 62* | 47µM*
CCc1cc2c(=O)[nH]c(-c3ccccn3)nc2s1 | -2 | 1 | -1 | 76* | 51µM* | ARNT Alpha ctr-2=17*
C[C@@H]1CCCCO[C@H](CN(C)Cc2ccc(Cl)c(Cl)c2)[C@H](C)CN([C@@H](C)CO)C(=O)c2cc(NC(=O)NC3CCCCC3)ccc2O1 | x | x | x | 0 | x
COc1ccc(NCc2ccccc2[N+](=O)[O-])cc1OC | 0 | -6 | 1 | 11 | x
C[C@@H]1CN([C@H](C)CO)C(=O)c2cc(N(C)C)ccc2O[C@@H](C)CCCCO[C@@H]1CN(C)Cc1ccc2c(c1)OCO2 | x | x | x | 57* | 58µM*
Cc1c2ccncc2cc2c1[nH]c1ccccc12 | 2 | 44 | x | -5 | x
Cn1c(-c2ccc(Cl)cc2)cnc1N | -2 | 4 | -5 | 58* | 58µM*
CCNC(=O)C[C@H]1CC[C@H](NS(=O)(=O)c2ccc(F)cc2)[C@H](CO)O1 | x | x | x | -2 | x
CNCc1cn2cc(Cl)ccc2n1 | 0 | -7 | 0 | 67* | -8%
C[C@@H]1CCCCO[C@@H](CN(C)S(=O)(=O)c2cccs2)[C@H](C)CN([C@@H](C)CO)C(=O)c2cc(NS(=O)(=O)c3ccc(F)cc3)ccc2O1 | x | x | x | -2 | x
COCC(=O)N(C)C[C@H]1Oc2cc(C3=CCCCC3)ccc2S(=O)(=O)N([C@H](C)CO)C[C@H]1C | x | x | x | -1 | x
CCOc1ccc2c(c1)c(N=NC(=N)N)c(O)n2C | 0 | 1 | -3 | 36* | -25%
C[C@H]1CN([C@@H](C)CO)C(=O)c2cc(NC(=O)c3ccncc3)ccc2O[C@@H]1CN(C)C(=O)Nc1ccc2c(c1)OCO2 | x | x | x | -4 | x
C[C@H]1CN([C@@H](C)CO)C(=O)c2cccc(N(C)C)c2O[C@@H]1CN(C)Cc1ccc(C(F)(F)F)cc1 | x | x | x | 10 | x
SMILES | CAL PDZ FP-1 | DYRK1A inh | CAL PDZ FP-2 | ARNT-TACC3 inh | ARNT Alpha ctr-1 | others
COc1ccc(CNS(=O)(=O)c2c(C(=O)N3CCCCC3)c(C)n(C)c2C)cc1 | -2 | 1 | 4 | -5 | x
Cn1c(N)c(C(=O)c2cc(-c3ccccn3)nc3ccccc23)c(=O)[nH]c1=O | -4 | -9 | 8 | 29* | -15%
COc1c(O)cccc1/C=N/NC(=O)Cn1ccnc1C | 1 | 6 | 4 | 61* | -25%
O=C(Cn1cncn1)N/N=C/c1cc([N+](=O)[O-])ccc1O | -1 | 3 | -2 | 64* | 28µM*
CC1CCN(S(=O)(=O)c2ccc(C(=O)Nc3nnc(C4=COCCO4)o3)cc2)CC1 | 0 | x | x | 62* | -25% | ARNT Alpha ctr-2=>136
COC(=O)C[C@@H]1C[C@@H]2c3cc(NS(=O)(=O)c4cccc(OC)c4)ccc3O[C@@H]2[C@H](CO)O1 | x | x | x | -3 | x
CC1=C(SCc2ccccc2)C(=O)c2ccccc2C1=O | 2 | 15 | 0 | 24* | 55µM*
CCCNC(=O)N(C)C[C@@H]1Oc2cc(-c3ccccc3F)ccc2S(=O)(=O)N([C@@H](C)CO)C[C@H]1C | x | x | x | 2 | x
O=C(N/N=C/c1c[nH]c2ccccc12)c1sc2ccccc2c1Cl | 1 | 18 | -2 | 42 | x
CCNC(=O)[C@@H]1[C@@H](CO)[C@@H]2Cn3c(ccc(C4=CCCC4)c3=O)[C@@H]2N1C(=O)CC1CC1 | x | x | x | -4 | x
C/C(CC(=O)NCc1ccccc1Cl)=N/NC(=O)c1ccccn1 | -2 | 0 | x | 26* | 2%
COc1ccc(C2C(C#N)=C(N)Oc3n[nH]c(-c4ccccn4)c32)c(OC)c1OC (configuration not stated) | 0 | -3 | -4 | 60* | -20%
COCCNC(=O)C[C@H]1CC[C@H]2[C@@H](COc3ccc(NC(=O)Nc4ccccc4)cc3C(=O)N2C)O1 | x | x | x | 6 | x
O=C(NCCCn1ccnc1)C(=O)NCC1OCCN1S(=O)(=O)c1ccccc1 (configuration not stated) | -3 | -2 | 2 | 57* | 62µM*
COc1ccc(CN2C[C@H](O)COC[C@@H]3O[C@@H](CC(=O)NCc4ccccc4Cl)CC[C@H]32)cc1 | x | x | x | 2 | x
CN1CCN(c2cc(-c3cc(O)c4ncccc4c3)ccn2)CC1 | -8 | 27 | -1 | 69* | 11µM*
CN(CC(=O)O)Cc1nc2ccccc2[nH]1 | -1 | 17 | -2 | 88* | 51µM*
Cc1cc(C(=O)N/N=C/c2c(CO)cnc(C)c2O)c2ccccc2n1 | -3 | -1 | -4 | 61* | 20µM*
COC(=O)Cc1cc(=O)n(-c2nc3ccccc3[nH]2)[nH]1 | -2 | 3 | x | 62* | 60µM* | ARNT Alpha ctr-2=38*
COc1ccc(-c2ccc3c(c2)[C@@H]2[C@@H](CCN2C(=O)c2ccc4c(c2)OCO4)[C@H](CO)N3C)cc1 | x | x | x | -6 | x
